Fold change (FC) and EC30 data for 19 compounds are collected here from ChEMBL document CHEMBL4622869, “Discovery and structure-activity relationships study of positive allosteric modulators of the M3 muscarinic acetylcholine receptor” (Bioorg Med Chem, 2020).

In the first series the target is Muscarinic acetylcholine receptor M3 (Homo sapiens) (UniProt P20309). The series is described as follows: Positive allosteric modulation of recombinant human muscarinic acetylcholine receptor M3 expressed in CHOK1 cells assessed as increase in carbachol-induced intracellular calcium flux at 10 uM preincubated for 5 mins followed by carbachol addition by Fluo4-AM dye based FLIPR assay relative to carbachol. It is filed as functional, cell-based. The settings on record: CHO-K1. In outline: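 CHO-K1 cells stably expressing human or rat M1–M5; M2 and M4 lines also co-express human Gα16. Cells loaded with 3.1 μM Fluo-4 AM in HBSS/20 mM HEPES pH 7.5/BSA/2.5 mM probenecid for ~2 h at room temperature. Test substance at 10 μM final, then carbachol (0.0024 nM–100 μM) ~5 min later; Ca2+ read by FLIPR Tetra. Fold shift = carbachol EC50 without / with test substance, from logistic fits.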
Sequence of Muscarinic acetylcholine receptor M3 (Homo sapiens) (P20309 whole entry, looked up): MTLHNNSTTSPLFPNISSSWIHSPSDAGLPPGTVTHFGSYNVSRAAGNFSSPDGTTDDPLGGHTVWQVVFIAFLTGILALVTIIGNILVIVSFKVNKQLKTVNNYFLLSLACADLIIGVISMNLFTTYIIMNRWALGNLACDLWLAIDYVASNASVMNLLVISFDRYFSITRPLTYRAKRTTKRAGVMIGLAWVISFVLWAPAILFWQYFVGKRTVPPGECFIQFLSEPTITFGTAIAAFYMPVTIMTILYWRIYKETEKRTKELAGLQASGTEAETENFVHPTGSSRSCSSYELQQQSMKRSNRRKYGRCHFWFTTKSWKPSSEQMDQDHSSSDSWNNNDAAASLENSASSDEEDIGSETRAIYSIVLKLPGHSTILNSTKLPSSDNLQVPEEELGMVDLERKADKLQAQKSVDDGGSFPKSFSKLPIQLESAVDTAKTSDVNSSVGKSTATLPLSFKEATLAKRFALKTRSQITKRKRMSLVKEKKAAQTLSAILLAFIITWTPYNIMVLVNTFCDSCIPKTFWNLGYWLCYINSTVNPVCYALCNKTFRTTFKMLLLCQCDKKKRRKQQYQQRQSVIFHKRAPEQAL
For orientation: Calcium assays in cells follow changes in intracellular calcium, usually with a dye or a luminescent sensor.
Turning to `C[C@@H]1CCCN1Cc1sc(NC(=O)c2cnc(N3CCC(C(=O)O)CC3)cn2)nc1-c1cc(Cl)cc(C(F)(F)F)c1.Cl.Cl`, the fold change (FC) was determined as 168.

As for `COCCN(Cc1sc(NC(=O)c2cnc(N3CCC(C(=O)O)CC3)cn2)nc1-c1ccc(OC)c(C(F)(F)F)c1)CC(C)C.Cl.Cl`, the fold change (FC) was 84.

As to `C[C@@H]1CCCN1Cc1sc(NC(=O)c2cnc(N3CCC(C(=O)O)CC3)cn2)nc1-c1cc(Cl)cs1.Cl.Cl`, the fold change (FC) is 186.

`COc1ccc(-c2nc(NC(=O)c3cnc(NCC(=O)O)cn3)sc2CN2CCCC(C)(C)C2)cc1C(F)(F)F`: the fold change (FC) stood at 162.

For `C[C@@H]1CCCN1Cc1sc(NC(=O)c2cnc(N3CCC(C(=O)O)CC3)nc2)nc1-c1cc(Cl)cs1`, the fold change (FC) stood at 65.

Take `C[C@@H]1CCCN1Cc1sc(NC(=O)C2CCN(c3ccc(C(=O)O)cn3)CC2)nc1-c1cc(Cl)cs1` (racemic): the fold change (FC) was found to be 2.8.

On to `COC[C@@H]1CCCN1Cc1sc(NC(=O)c2cnc(N3CCC(C(=O)O)CC3)cn2)nc1-c1ccc(OC)c(C(F)(F)F)c1.Cl.Cl`, for which the fold change (FC) stood at 72.

Take `COc1ccc(-c2nc(NC(=O)c3cnc(N4CCC(C(=O)O)CC4)cn3)sc2CN2CCC[C@H]2C)cc1C(F)(F)F.Cl.Cl`: the fold change (FC) is 73.

Turning to `C[C@@H]1CCCN1Cc1sc(NC(=O)c2cnc(N3CCC(C(=O)O)CC3)c(F)c2)nc1-c1cc(Cl)cs1.Cl.Cl`, the fold change (FC) is 132.

With `COc1ccc(-c2nc(NC(=O)c3cnc(N4CCC(C(=O)O)CC4)cn3)sc2CN2CCCC(C)(C)C2)cc1C(F)(F)F.Cl.Cl`, the fold change (FC) was found to be 238.

With `CCC[C@@H]1CCCN1Cc1sc(NC(=O)c2cnc(N3CCC(C(=O)O)CC3)cn2)nc1-c1ccc(OC)c(C(F)(F)F)c1.Cl.Cl`, the fold change (FC) is 128.

As to `COc1ccc(-c2nc(NC(=O)c3cnc(C(=O)O)cn3)sc2CN2CCCC(C)(C)C2)cc1C(F)(F)F`, the fold change (FC) was found to be 39.

With `C[C@@H]1CCCN1Cc1sc(NC(=O)c2cnc(N3CCC(C(=O)O)CC3)cn2)nc1-c1ccc(Cl)c(C(F)(F)F)c1.Cl.Cl`, the fold change (FC) came to 118.

As for `COc1ccc(-c2nc(NC(=O)c3cnc(N4CCC(C(=O)O)CC4)cn3)sc2CN2CCC[C@@H]2C)cc1C(F)(F)F.Cl.Cl`, the fold change (FC) was found to be 25.

Turning to `COc1ccc(-c2nc(NC(=O)c3cnc(OCC(=O)O)cn3)sc2CN2CCCC(C)(C)C2)cc1C(F)(F)F`, the fold change (FC) was found to be 175.

In the case of `COc1ccc(-c2nc(NC(=O)c3ccc(O)cc3)sc2CN2CCCC(C)(C)C2)cc1C(F)(F)F`, the fold change (FC) came out at 8.9.

As to `COc1ccc(-c2nc(NC(=O)c3cnc(N(C)CC(=O)O)cn3)sc2CN2CCCC(C)(C)C2)cc1C(F)(F)F`, the fold change (FC) was 137.

For `COc1ccc(-c2nc(NC(=O)c3ccc(OCC(=O)O)cc3)sc2CN2CCCC(C)(C)C2)cc1C(F)(F)F`, the fold change (FC) was determined as 204.

In the case of `COc1ccc(-c2nc(NC(=O)c3cnc(N4CCC(C(=O)O)CC4)cn3)sc2CN2CCCC[C@H]2C)cc1C(F)(F)F.Cl.Cl`, the fold change (FC) stood at 94.

Another series deals with T1, Thrombopoietin receptor (Homo sapiens, UniProt P40238).
T1 sequence (P40238 whole entry): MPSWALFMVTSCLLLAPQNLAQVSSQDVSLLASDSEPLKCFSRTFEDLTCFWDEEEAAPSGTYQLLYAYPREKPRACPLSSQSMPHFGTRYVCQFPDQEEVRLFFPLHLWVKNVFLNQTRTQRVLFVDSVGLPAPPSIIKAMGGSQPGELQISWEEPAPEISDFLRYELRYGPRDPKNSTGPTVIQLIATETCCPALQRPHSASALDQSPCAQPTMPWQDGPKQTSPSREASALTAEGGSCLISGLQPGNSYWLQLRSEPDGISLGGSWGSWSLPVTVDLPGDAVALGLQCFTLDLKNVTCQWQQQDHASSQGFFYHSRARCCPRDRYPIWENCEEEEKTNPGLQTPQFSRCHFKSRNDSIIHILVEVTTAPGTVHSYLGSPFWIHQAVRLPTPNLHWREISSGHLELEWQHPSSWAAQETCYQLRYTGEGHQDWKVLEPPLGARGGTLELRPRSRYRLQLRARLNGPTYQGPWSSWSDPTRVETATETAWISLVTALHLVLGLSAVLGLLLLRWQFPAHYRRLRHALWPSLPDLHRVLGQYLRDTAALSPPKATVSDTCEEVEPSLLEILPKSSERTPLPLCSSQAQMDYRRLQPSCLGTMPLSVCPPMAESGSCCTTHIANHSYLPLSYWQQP
Briefly: Agonist activity at recombinant human c-Mpl receptor transfected in BA/F3 cells assessed as increase in cell proliferation by cell counting analysis. It is filed as cell-based. Particulars: baf3. In outline: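 Ba/F3 cells stably transfected with human c-Mpl by electroporation with blasticidin selection. 1×10^4 cells/well in RPMI-1640 with 10% FBS, with test substance (100 nM to 10 μM final), overnight at 37°C in 5% CO2. Cell Counting Kit added for about 5 h, then A450 read. Scale: untreated wells 0%, reference c-Mpl agonist at 1 μM 100%. EC30 from logistic regression.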
The EC30 is the point of the concentration-response curve where the effect stands at 30%. Regarding `C[C@@H]1CCCN1Cc1sc(NC(=O)c2cnc(N3CCC(C(=O)O)CC3)cn2)nc1-c1cc(Cl)cc(C(F)(F)F)c1.Cl.Cl`, the EC30 stood at 0.15 µM.

For `COCCN(Cc1sc(NC(=O)c2cnc(N3CCC(C(=O)O)CC3)cn2)nc1-c1ccc(OC)c(C(F)(F)F)c1)CC(C)C.Cl.Cl`, the EC30 was above 10 µM.

`C[C@@H]1CCCN1Cc1sc(NC(=O)c2cnc(N3CCC(C(=O)O)CC3)cn2)nc1-c1cc(Cl)cs1.Cl.Cl`: the EC30 was found to be 0.35 µM.

In the case of `COC[C@@H]1CCCN1Cc1sc(NC(=O)c2cnc(N3CCC(C(=O)O)CC3)cn2)nc1-c1ccc(OC)c(C(F)(F)F)c1.Cl.Cl`, the EC30 was above 10 µM.

With `COc1ccc(-c2nc(NC(=O)c3cnc(N4CCC(C(=O)O)CC4)cn3)sc2CN2CCC[C@H]2C)cc1C(F)(F)F.Cl.Cl`, the EC30 is above 10 µM.

In the case of `C[C@@H]1CCCN1Cc1sc(NC(=O)c2cnc(N3CCC(C(=O)O)CC3)c(F)c2)nc1-c1cc(Cl)cs1.Cl.Cl`, the 30% effect concentration (EC30) was determined as 0.0032 µM.

In the case of `COc1ccc(-c2nc(NC(=O)c3cnc(N4CCC(C(=O)O)CC4)cn3)sc2CN2CCCC(C)(C)C2)cc1C(F)(F)F.Cl.Cl`, the EC30 was above 10 µM.

In the case of `CCC[C@@H]1CCCN1Cc1sc(NC(=O)c2cnc(N3CCC(C(=O)O)CC3)cn2)nc1-c1ccc(OC)c(C(F)(F)F)c1.Cl.Cl`, the EC30 was above 10 µM.

`C[C@@H]1CCCN1Cc1sc(NC(=O)c2cnc(N3CCC(C(=O)O)CC3)cn2)nc1-c1ccc(Cl)c(C(F)(F)F)c1.Cl.Cl`: the EC30 turned out to be 1.72 µM.

Take `COc1ccc(-c2nc(NC(=O)c3cnc(N4CCC(C(=O)O)CC4)cn3)sc2CN2CCC[C@@H]2C)cc1C(F)(F)F.Cl.Cl`: the EC30 is above 10 µM.

As for `COc1ccc(-c2nc(NC(=O)c3cnc(N4CCC(C(=O)O)CC4)cn3)sc2CN2CCCC[C@H]2C)cc1C(F)(F)F.Cl.Cl`, the concentration for an effect of 30% (EC30) was above 10 µM.
